Measured values reported in ChEMBL document CHEMBL3044889, “Synthesis and quantitative structure-activity relationship (QSAR) study of novel 4-acyloxypodophyllotoxin derivatives modified in the A and C rings as insecticidal agents” (2013).

How the values were obtained:
Assay type in all cases: functional
[1] = test system: Mythimna separata; experiment: Insecticidal activity against pre-third-instar larvae of Mythimna separata (Oriental armyworm) assessed as corrected mortality rate at 1 mg/ml measured after 10 days by the leaf-dipping method; settings: 240 h
Method in brief: (§1)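 Test solutions 1 mg/mL in acetone; fresh wheat leaves dipped 3 s, air-dried indoors; acetone-only leaves as blank control. Ten larvae per dish fed treated leaves, topped up if consumed; untreated fresh leaves from 48 h until adult emergence. Held at 25 ± 2 °C, RH 65-80%, 12 h/12 h light/dark. Corrected mortality = (T − C) × 100/(1 − C).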

[2] = test system: Mythimna separata; experiment: Insecticidal activity against pre-third-instar larvae of Mythimna separata (Oriental armyworm) assessed as corrected mortality rate at 1 mg/ml measured after 35 days by the leaf-dipping method; settings: 840 h; method in brief: as §1
[3] = test system: Mythimna separata; experiment: Insecticidal activity against pre-third-instar larvae of Mythimna separata (Oriental armyworm) assessed as corrected mortality rate at 1 mg/ml measured after 20 days by the leaf-dipping method; settings: 480 h; method in brief: as §1

COc1cc2c(cc1OC)[C@H](OC(=O)Cc1ccccc1)[C@H]1COC(=O)[C@@H]1[C@@H]2c1cc(OC)c(OC)c(OC)c1
mortality at 1000 µg/mL [1]: 3.3% | mortality at 1000 µg/mL [2]: 26.7% | mortality at 1000 µg/mL [3]: 13.3%

CCCCCC(=O)O[C@H]1c2cc(OC)c(OC)cc2[C@@H](c2cc(OC)c(OC)c(OC)c2)[C@H]2C(=O)OC[C@@H]21
mortality at 1000 µg/mL [1]: 6.7% | mortality at 1000 µg/mL [2]: 36.7% | mortality at 1000 µg/mL [3]: 23.3%

COc1cc2c(cc1OC)[C@H](O)[C@H]1COC(=O)[C@@H]1[C@@H]2c1cc(OC)c(OC)c(OC)c1 [6,7-O,O-DEMETHYLENE-6,7-O,O-DIMETHYLPODOPHYLLOTOXIN]
mortality at 1000 µg/mL [1]: 0% | mortality at 1000 µg/mL [2]: 36.7% | mortality at 1000 µg/mL [3]: 23.3%

COc1cc2c(cc1OC)[C@@H](O)[C@H]1COC(=O)[C@@H]1[C@@H]2c1cc(OC)c(OC)c(OC)c1 [6,7-O,O-DEMETHYLENE-6,7-O,O-DIMETHYLEPIPODOPHYLLOTOXIN]
mortality at 1000 µg/mL [1]: 16.7% | mortality at 1000 µg/mL [2]: 40% | mortality at 1000 µg/mL [3]: 23.3%

COc1cc([C@@H]2c3cc(O)c(O)cc3[C@H](O)[C@H]3COC(=O)[C@H]23)cc(OC)c1OC [6,7-O,O-DEMETHYLENEPODOPHYLLOTOXIN]
mortality at 1000 µg/mL [1]: 0% | mortality at 1000 µg/mL [2]: 23.3% | mortality at 1000 µg/mL [3]: 6.7%

COc1cc([C@@H]2c3cc(OCc4ccccc4)c(OCc4ccccc4)cc3[C@@H](OC(=O)Cc3cccc4ccccc34)[C@H]3COC(=O)[C@H]23)cc(OC)c1OC
mortality at 1000 µg/mL [1]: 3.3% | mortality at 1000 µg/mL [2]: 33.3% | mortality at 1000 µg/mL [3]: 26.7%

COc1cc2c(cc1OC)[C@@H](OC(=O)Cc1cccc3ccccc13)[C@H]1COC(=O)[C@@H]1[C@@H]2c1cc(OC)c(OC)c(OC)c1
mortality at 1000 µg/mL [1]: 13.3% | mortality at 1000 µg/mL [2]: 50% | mortality at 1000 µg/mL [3]: 20%

COc1cc([C@@H]2c3cc(OCc4ccccc4)c(OCc4ccccc4)cc3[C@H](O)[C@H]3COC(=O)[C@H]23)cc(OC)c1OC [6,7-O,O-DEMETHYLENE-6,7-O,O-DIBENZYLPODOPHYLLOTOXIN]
mortality at 1000 µg/mL [1]: 10% | mortality at 1000 µg/mL [2]: 33.3% | mortality at 1000 µg/mL [3]: 33.3%

COc1cc([C@@H]2c3cc(OCc4ccccc4)c(OCc4ccccc4)cc3[C@@H](OC(=O)Cc3ccccc3)[C@H]3COC(=O)[C@H]23)cc(OC)c1OC
mortality at 1000 µg/mL [1]: 3.3% | mortality at 1000 µg/mL [2]: 40% | mortality at 1000 µg/mL [3]: 16.7%

COc1cc2c(cc1OC)[C@H](OC(=O)c1ccc(C)cc1)[C@H]1COC(=O)[C@@H]1[C@@H]2c1cc(OC)c(OC)c(OC)c1
mortality at 1000 µg/mL [1]: 6.7% | mortality at 1000 µg/mL [2]: 33.3% | mortality at 1000 µg/mL [3]: 16.7%

COc1cc2c(cc1OC)[C@H](OC(=O)Cc1cccc3ccccc13)[C@H]1COC(=O)[C@@H]1[C@@H]2c1cc(OC)c(OC)c(OC)c1
mortality at 1000 µg/mL [1]: 10% | mortality at 1000 µg/mL [2]: 60% | mortality at 1000 µg/mL [3]: 26.7%

COc1cc2c(cc1OC)[C@H](OC(=O)c1ccccc1)[C@H]1COC(=O)[C@@H]1[C@@H]2c1cc(OC)c(OC)c(OC)c1
mortality at 1000 µg/mL [1]: 10% | mortality at 1000 µg/mL [2]: 36.7% | mortality at 1000 µg/mL [3]: 26.7%

CCCCCCCC(=O)O[C@H]1c2cc(OC)c(OC)cc2[C@@H](c2cc(OC)c(OC)c(OC)c2)[C@H]2C(=O)OC[C@@H]21
mortality at 1000 µg/mL [1]: 10% | mortality at 1000 µg/mL [2]: 53.3% | mortality at 1000 µg/mL [3]: 30%

COc1cc2c(cc1OC)[C@H](OC(=O)c1cccc([N+](=O)[O-])c1)[C@H]1COC(=O)[C@@H]1[C@@H]2c1cc(OC)c(OC)c(OC)c1
mortality at 1000 µg/mL [1]: 3.3% | mortality at 1000 µg/mL [2]: 36.7% | mortality at 1000 µg/mL [3]: 16.7%

CCCC(=O)O[C@@H]1c2cc(OC)c(OC)cc2[C@@H](c2cc(OC)c(OC)c(OC)c2)[C@H]2C(=O)OC[C@@H]21
mortality at 1000 µg/mL [1]: 3.3% | mortality at 1000 µg/mL [2]: 36.7% | mortality at 1000 µg/mL [3]: 10%

CC(=O)O[C@@H]1C[C@H](O)[C@@]23CO[C@@H](O)[C@]1(C)[C@@H]2C[C@@H](O)[C@]1(C)[C@@H]3C(=O)[C@H](OC(C)=O)[C@@]2(C)[C@H](c3ccoc3)C[C@H]3O[C@]321 [TOOSENDANIN]
mortality at 1000 µg/mL [1]: 10% | mortality at 1000 µg/mL [2]: 50% | mortality at 1000 µg/mL [3]: 20%

COc1cc([C@@H]2c3cc4c(cc3[C@H](O)[C@H]3COC(=O)[C@H]23)OCO4)cc(OC)c1OC [PODOFILOX]
mortality at 1000 µg/mL [1]: 13.3% | mortality at 1000 µg/mL [2]: 40% | mortality at 1000 µg/mL [3]: 23.3%

CCCCCC(=O)O[C@@H]1c2cc(OC)c(OC)cc2[C@@H](c2cc(OC)c(OC)c(OC)c2)[C@H]2C(=O)OC[C@@H]21
mortality at 1000 µg/mL [1]: 23.3% | mortality at 1000 µg/mL [2]: 43.3% | mortality at 1000 µg/mL [3]: 26.7%

CCCC(=O)O[C@H]1c2cc(OC)c(OC)cc2[C@@H](c2cc(OC)c(OC)c(OC)c2)[C@H]2C(=O)OC[C@@H]21
mortality at 1000 µg/mL [1]: 6.7% | mortality at 1000 µg/mL [2]: 33.3% | mortality at 1000 µg/mL [3]: 20%

COc1cc2c(cc1OC)[C@H](OC(=O)c1cccc(Cl)c1)[C@H]1COC(=O)[C@@H]1[C@@H]2c1cc(OC)c(OC)c(OC)c1
mortality at 1000 µg/mL [1]: 3.3% | mortality at 1000 µg/mL [2]: 50% | mortality at 1000 µg/mL [3]: 23.3%

COc1cc2c(cc1OC)[C@H](OC(=O)c1ccc([N+](=O)[O-])cc1)[C@H]1COC(=O)[C@@H]1[C@@H]2c1cc(OC)c(OC)c(OC)c1
mortality at 1000 µg/mL [1]: 3.3% | mortality at 1000 µg/mL [2]: 46.7% | mortality at 1000 µg/mL [3]: 13.3%

COc1cc([C@@H]2c3cc(OCc4ccccc4)c(OCc4ccccc4)cc3[C@@H](OC(=O)c3cccc([N+](=O)[O-])c3)[C@H]3COC(=O)[C@H]23)cc(OC)c1OC
mortality at 1000 µg/mL [1]: 3.3% | mortality at 1000 µg/mL [2]: 33.3% | mortality at 1000 µg/mL [3]: 6.7%

COc1cc2c(cc1OC)[C@@H](OC(=O)c1cccc([N+](=O)[O-])c1)[C@H]1COC(=O)[C@@H]1[C@@H]2c1cc(OC)c(OC)c(OC)c1
mortality at 1000 µg/mL [1]: 10% | mortality at 1000 µg/mL [2]: 36.7% | mortality at 1000 µg/mL [3]: 26.7%

CCCCCC(=O)O[C@@H]1c2cc(OCc3ccccc3)c(OCc3ccccc3)cc2[C@@H](c2cc(OC)c(OC)c(OC)c2)[C@H]2C(=O)OC[C@@H]21
mortality at 1000 µg/mL [1]: 10% | mortality at 1000 µg/mL [2]: 33.3% | mortality at 1000 µg/mL [3]: 13.3%

COc1cc2c(cc1OC)[C@H](OC(C)=O)[C@H]1COC(=O)[C@@H]1[C@@H]2c1cc(OC)c(OC)c(OC)c1
mortality at 1000 µg/mL [1]: 10% | mortality at 1000 µg/mL [2]: 36.7% | mortality at 1000 µg/mL [3]: 23.3%

COc1cc2c(cc1OC)[C@@H](OC(=O)Cc1ccccc1)[C@H]1COC(=O)[C@@H]1[C@@H]2c1cc(OC)c(OC)c(OC)c1
mortality at 1000 µg/mL [1]: 10% | mortality at 1000 µg/mL [2]: 33.3% | mortality at 1000 µg/mL [3]: 16.7%

COc1cc2c(cc1OC)[C@H](OC(=O)CCl)[C@H]1COC(=O)[C@@H]1[C@@H]2c1cc(OC)c(OC)c(OC)c1
mortality at 1000 µg/mL [1]: 0% | mortality at 1000 µg/mL [2]: 26.7% | mortality at 1000 µg/mL [3]: 13.3%
